One series relates to Ca9-22. The series is described as follows: Cytotoxicity against human Ca9-22 cells by MTT assay. In kind it is functional, cell-based. In general terms: Tetrazolium dyes change colour on reduction, which living cells bring about.
Another series has as its system MDA-MB-231. The series is described as follows: Cytotoxicity against human MDA-MB-231 cells by MTT assay. The series is classed as functional, cell-based.
Series [1] in a line: Antiinflammatory activity in human neutrophils assessed as inhibition of FMLP/CB-induced superoxide anion generation at 10 ug/mL incubated for 5 mins prior to FMLP/CB-challenge measured after 10 mins by spectrophotometry. In kind it is functional. The note with it: Neutrophil. The procedure, abridged: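 Human neutrophils isolated by dextran sedimentation and Ficoll centrifugation, supplemented with ferricytochrome c (0.5 mg/mL) and Ca2+ (1 mM). Equilibrated 2 min at 37 °C, compound added for 5 min, then cytochalasin B (1 μg/mL) for 3 min, then fMLP (100 nM) for 10 min. SOD-inhibitable ferricytochrome c reduction followed at 550 nm with stirring. Expressed as % of fMLP/CB-activated response. DPI positive control; mean ± SEM, n = 3.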

Series [2] in a line: Antiinflammatory activity in human neutrophils assessed as inhibition of FMLP/CB-induced elastase release at 10 ug/mL incubated for 5 mins prior to FMLP/CB-challenge by spectrophotometry. The series is classed as functional. The conditions noted are these: Neutrophil. An outline of the steps:
(§1)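 Neutrophils isolated from human blood by dextran sedimentation and Ficoll centrifugation, used at 6 × 10^5/mL with MeO-Suc-Ala-Ala-Pro-Val-p-nitroanilide (100 μM). Equilibrated 2 min at 37 °C, compound added for 5 min, then activated with fMLP (100 nM)/CB (0.5 μg/mL). Absorbance at 405 nm monitored continuously. Initial elastase release rate expressed as % of the fMLP/CB-activated DMSO control. PMSF positive control; mean ± SEM, n = 3.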

The test system of a further series is HepG2. The series is described as follows: Cytotoxicity against human HepG2 cells by MTT assay. In kind it is functional, cell-based.
Series [3] in a line: Cytotoxicity against human Hep3B cells by MTT assay. In kind it is functional, cell-based, Hep 3B2.
The subject of another series is MCF7. The series is described as follows: Cytotoxicity against human MCF7 cells by MTT assay. In kind it is functional, cell-based.
A further series deals with A549. The series is described as follows: Cytotoxicity against human A549 cells by MTT assay. The series is classed as functional, cell-based.
Series [4] is described as follows: Antiinflammatory activity in human neutrophils assessed as inhibition of FMLP/CB-induced superoxide anion generation incubated for 5 mins prior to FMLP/CB-challenge measured after 10 mins by spectrophotometry. In kind it is functional, cell-based. The note with it: Neutrophil. An outline of the steps: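 Neutrophils isolated by dextran sedimentation and Ficoll centrifugation. Cells were given 0.5 mg/mL ferricytochrome c and 1 mM Ca2+ and equilibrated at 37 °C for 2 min. They were then exposed to drug for 5 min and to cytochalasin B (1 μg/mL) for 3 min, then activated with fMLP (100 nM) for 10 min. Read-out was SOD-inhibitable ferricytochrome c reduction at 550 nm, monitored continuously. Mean ± SEM, n = 3.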

The nature of series [5]: Antiinflammatory activity in human neutrophils assessed as inhibition of FMLP/CB-induced elastase release incubated for 5 mins prior to FMLP/CB-challenge by spectrophotometry. The series is classed as functional, cell-based. The note with it: Neutrophil. An outline of the steps:
as §1

Series [6] can be described thus: Cytotoxicity against human neutrophils assessed as increase in LDH level relative to control. The series is classed as cell-based. The conditions noted are these: neutrophil. An outline of the steps:
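Lysed-cell reference made with 0.1% Triton X-100, 30 min at 37 °C. LDH in the cell-free medium was measured with a commercial kit. Result given as a percentage of total LDH release.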

For another series, the system named is Neutrophil. The series is described as follows: Ratio of PMSF IC50 to compound IC50 for antiinflammatory activity assessed as inhibition of elastase release in human neutrophils. The series is classed as functional.

Structures are written as SMILES. In brackets after ≈: the same amount, converted by molar mass.

In the case of `CC[C@H](CC[C@@H](C)[C@H]1CC[C@H]2[C@@H]3CC=C4C[C@@H](O[C@@H]5O[C@H](CO)[C@@H](O)[C@H](O)[C@H]5O)CC[C@]4(C)[C@H]3CC[C@]12C)C(C)C` [SITOGLUSIDE], the IC50 (in the series with Ca9-22; with MDA-MB-231; in the series on HepG2; in series [3]; with MCF7; with A549) was > 20 µg/mL each time. Also, the values for the inhibition at 10 µg/mL in series [1] and in series [2] were 24.9% and 1.58%, respectively.
`C[C@H]1CC[C@@]2(OC1)O[C@H]1C[C@H]3[C@@H]4CC=C5C[C@@H](O[C@@H]6O[C@H](CO)[C@@H](O)[C@H](O)[C@H]6O[C@@H]6O[C@@H](C)[C@H](O)[C@@H](O)[C@H]6O)CC[C@]5(C)[C@H]4CC[C@]3(C)[C@H]1[C@@H]2C`: the IC50 in the series on Ca9-22 is 4.51 µg/mL (≈ 6.24 µM); in the series with MDA-MB-231, 7.25 µg/mL (≈ 10 µM); in the series with HepG2, 6.48 µg/mL (≈ 8.96 µM); in series [3], 6.98 µg/mL (≈ 9.66 µM); in the series on MCF7, 5.84 µg/mL (≈ 8.08 µM); with A549, 4.26 µg/mL (≈ 5.89 µM).
With `c1ccc2c(c1)[I+]c1ccccc1-2` [DIPHENYLENEIODONIUM], the IC50 in series [4] was 0.22 µg/mL.
Take `O=S(=O)(F)Cc1ccccc1` [PHENYLMETHYLSULFONYLFLUORIDE]: the IC50 in [5] was found to be 22.8 µg/mL (≈ 131 µM).
For the compound `C[C@H]1CC[C@]2(OC1)O[C@H]1C[C@H]3[C@@H]4CC=C5C[C@@H](O[C@@H]6O[C@H](CO)[C@@H](O)[C@H](O)[C@H]6O[C@@H]6O[C@@H](C)[C@H](O)[C@@H](O)[C@H]6O)CC[C@]5(C)[C@H]4CC[C@]3(C)[C@H]1[C@H]2C`, the IC50 came out at 2.95 µg/mL (≈ 4.08 µM) with Ca9-22; 6.12 µg/mL (≈ 8.47 µM) in the series on MDA-MB-231; 2.22 µg/mL (≈ 3.07 µM) with HepG2; 2.95 µg/mL (≈ 4.08 µM) in series [3]; 4.78 µg/mL (≈ 6.61 µM) with MCF7; 3.09 µg/mL (≈ 4.27 µM) with A549.
As to `C/C(=C\CO)CC[C@@H]1[C@@]2(C)CC[C@H](O[C@@H]3O[C@H](CO)[C@@H](O)[C@H](O)[C@H]3O)C(C)(C)[C@@H]2CC[C@]1(C)O` [TRICALYSIOSIDE U], the IC50 (in the series with Ca9-22; with MDA-MB-231; with HepG2; in series [3]; in the series on MCF7; in the series on A549) was > 20 µg/mL in each case.
As to `C[C@@H]1CC[C@]2(OC1)O[C@H]1C[C@H]3[C@@H]4CC=C5C[C@@H](O[C@@H]6O[C@H](CO)[C@@H](O[C@@H]7O[C@@H](C)[C@H](O)[C@@H](O)[C@H]7O)[C@H](O)[C@H]6O)CC[C@]5(C)[C@H]4CC[C@]3(C)[C@H]1[C@H]2C` [BORASSOSIDE D], the IC50 (in the series on Ca9-22; in the series with MDA-MB-231; in the series on HepG2; in [3]; in the series with MCF7; in the series on A549) was > 20 µg/mL in each case.
In the case of `CC[C@H](CC[C@@H](C)[C@H]1CC[C@H]2[C@@H]3C(O)C=C4C[C@@H](O[C@@H]5O[C@H](CO)[C@@H](O)[C@H](O)[C@H]5O)CC[C@]4(C)[C@H]3CC[C@]12C)C(C)C` (some centres not stated), the IC50 (in the series on Ca9-22; in the series on MDA-MB-231; with HepG2; in [3]; in the series with MCF7; in the series with A549) was > 20 µg/mL in each case.
Regarding `COc1cccc2c1C(=O)c1c(O)c3c(c(O)c1C2=O)C[C@@](O)(C(=O)CO)C[C@@H]3O[C@H]1C[C@H](N)[C@H](O)[C@H](C)O1` [DOXORUBICIN], the IC50 was found to be 0.31 µg/mL (≈ 0.57 µM) with Ca9-22; 1.39 µg/mL (≈ 2.56 µM) in the series on MDA-MB-231; 1.31 µg/mL (≈ 2.41 µM) in series [3]; 0.8 µg/mL (≈ 1.47 µM) in the series on MCF7; 1.4 µg/mL (≈ 2.58 µM) in the series on A549.
Turning to `C[C@H]1CC[C@@]2(OC1)O[C@H]1C[C@H]3[C@@H]4CC=C5C[C@@H](O[C@@H]6O[C@H](CO)[C@@H](O[C@@H]7O[C@@H](C)[C@H](O)[C@@H](O)[C@H]7O)[C@H](O)[C@H]6O[C@@H]6O[C@@H](C)[C@H](O)[C@@H](O)[C@H]6O)CC[C@]5(C)[C@H]4CC[C@]3(C)[C@H]1[C@@H]2C`, the IC50 in the series on Ca9-22 is 3.77 µg/mL (≈ 4.34 µM); in the series on MDA-MB-231, 5.84 µg/mL (≈ 6.72 µM); in [4] it was 1.62 µg/mL (≈ 1.86 µM); in series [5], 4.04 µg/mL (≈ 4.65 µM); in the series with HepG2 it was 6.44 µg/mL (≈ 7.41 µM); in series [3], 2.87 µg/mL (≈ 3.3 µM). Also, the figures for the IC50 in the series on MCF7 and in the series with A549 were 8.84 µg/mL (≈ 10.2 µM) and 4.09 µg/mL (≈ 4.71 µM), respectively. The Activity entry in [6] was “Toxic”. Besides, in the series with Neutrophil, the “Ratio IC50” value is recorded as 5.
Consider `O=C(/C=C/c1ccc(O)cc1)NCCc1ccc(O)cc1` [N-P-COUMAROYL TYRAMINE], for which the IC50 was 12.3 µg/mL (≈ 43.3 µM) in the series with Ca9-22; > 20 µg/mL in the series with MDA-MB-231; 9.57 µg/mL (≈ 33.8 µM) in the series on HepG2; 11.2 µg/mL (≈ 39.6 µM) in [3]; > 20 µg/mL in the series with MCF7; 15.2 µg/mL (≈ 53.7 µM) in the series with A549. Moreover, the inhibition at 10 µg/mL in [1] is 23.2%; in [2] it was -0.17%. The Activity result in [6] is listed as “Non-toxic”.
Regarding `C[C@H]1CC[C@@]2(OC1)O[C@H]1C[C@H]3[C@@H]4CC[C@H]5C[C@@H](O[C@@H]6O[C@H](CO)[C@@H](O[C@@H]7O[C@@H](C)[C@H](O)[C@@H](O)[C@H]7O)[C@H](O)[C@H]6O[C@@H]6O[C@@H](C)[C@H](O)[C@@H](O)[C@H]6O)CC[C@]5(C)[C@H]4CC[C@]3(C)[C@H]1[C@@H]2C`, the IC50 came out at 6.76 µg/mL (≈ 7.76 µM) in the series on Ca9-22; 8.04 µg/mL (≈ 9.23 µM) in the series with MDA-MB-231; 2.84 µg/mL (≈ 3.26 µM) in [4]; 5.33 µg/mL (≈ 6.12 µM) in the series on HepG2; 3.32 µg/mL (≈ 3.81 µM) in [3]; 11.6 µg/mL (≈ 13.3 µM) with MCF7. The compound also returned an IC50 in the series with A549 of 7.27 µg/mL (≈ 8.35 µM). Besides, the inhibition at 10 µg/mL in series [2] came to 38.9%. The Activity result in [6] is “Toxic”.
With `C[C@H]1CC[C@]2(OC1)O[C@H]1C[C@H]3[C@@H]4CC=C5C[C@@H](O[C@@H]6O[C@H](CO)[C@@H](O[C@@H]7O[C@@H](C)[C@H](O)[C@@H](O)[C@H]7O)[C@H](O)[C@H]6O[C@@H]6O[C@@H](C)[C@H](O)[C@@H](O)[C@H]6O)CC[C@]5(C)[C@H]4CC[C@]3(C)[C@H]1[C@H]2C` [BORASSOSIDE E], the IC50 with Ca9-22 turned out to be 2.33 µg/mL (≈ 2.68 µM); with MDA-MB-231, 2.75 µg/mL (≈ 3.16 µM); in series [4], 0.62 µg/mL (≈ 0.713 µM); in series [5], 111 µg/mL (≈ 128 µM); with HepG2, 1.83 µg/mL (≈ 2.11 µM); in series [3], 2.03 µg/mL (≈ 2.34 µM). The IC50 with MCF7 was determined as 2.61 µg/mL (≈ 3 µM); with A549 it was 2.34 µg/mL (≈ 2.69 µM). Further, the Activity result in [6] is “Toxic”.

One may read the IC50 as the concentration that gives 50% inhibition. Broadly, the inhibition is the change of the read-out against control, counted positive when it falls.
